# Reference: ChEMBL document CHEMBL1156026, “Design and synthesis of pyridazinone-based 5-HT(2C) agonists” (Bioorg Med Chem Lett, 2009)
# Legend:
# [1] = molecular target: 5-hydroxytryptamine receptor 2A (Homo sapiens, UniProt P28223); assay: Agonist activity at human recombinant 5HT2A receptor expressed in Swiss mouse 3T3 cells assessed as induction of calcium mobilization by FLIPR assay; type: functional, cell-based; details: for Emax: NIH3T3
# [2] = molecular target: T1, 5-hydroxytryptamine receptor 2C (Homo sapiens, UniProt P28335); assay: Displacement of [3H]meselurgine from human recombinant 5HT2C receptor expressed in Swiss mouse 3T3 cells by SPA; type: cell-based
# T1 sequence (P28335 whole entry): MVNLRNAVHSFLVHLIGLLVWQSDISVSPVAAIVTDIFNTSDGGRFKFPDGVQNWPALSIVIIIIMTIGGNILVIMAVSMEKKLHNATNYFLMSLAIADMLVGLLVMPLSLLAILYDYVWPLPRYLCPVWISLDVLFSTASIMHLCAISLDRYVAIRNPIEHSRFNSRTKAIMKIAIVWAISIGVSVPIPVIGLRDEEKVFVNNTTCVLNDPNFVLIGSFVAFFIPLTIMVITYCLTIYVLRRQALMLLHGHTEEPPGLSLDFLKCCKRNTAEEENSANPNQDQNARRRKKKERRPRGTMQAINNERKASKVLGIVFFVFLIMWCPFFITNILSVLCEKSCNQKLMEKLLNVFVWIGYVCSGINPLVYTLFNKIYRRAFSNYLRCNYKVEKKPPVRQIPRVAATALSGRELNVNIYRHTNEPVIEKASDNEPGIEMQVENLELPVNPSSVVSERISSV
# How it was run: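 Competition binding against [3H]-meselurgine at the human 5-HT2C receptor, read by scintillation proximity assay, using membrane preparations made from Swiss 3T3 cells expressing the recombinant receptor.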
# [3] = molecular target: T2, 5-hydroxytryptamine receptor 2C (Homo sapiens) (UniProt P28335); assay: (§1) Agonist activity at human recombinant 5HT2C receptor expressed in CHOK1 cells assessed as induction of calcium mobilization by FLIPR assay; type: functional, cell-based; details: CHO-K1
# T2 sequence (whole entry): T1 sequence (P28335 whole entry)
# [4] = molecular target: T1, 5-hydroxytryptamine receptor 2C; assay: as §1; type: functional, cell-based, CHO-K1
# [5] = molecular target: 5-hydroxytryptamine receptor 2B (Homo sapiens, UniProt P41595); assay: Agonist activity at human recombinant 5HT2B receptor expressed in Swiss mouse 3T3 cells assessed as induction of calcium mobilization by FLIPR assay; type: functional, cell-based; details: for Emax: NIH3T3
# [6] = Efflux ratio of permeability across MDCK cell membrane; type: ADME, cell-based, Canis lupus familiaris; details: dog
# [7] = Lipophilicity, log D at pH 7.4; type: physicochemical; details: buffer
# [8] = Metabolic stability in human liver microsomes; type: ADME, Microsome; details: read-out: Stability
# [9] = molecular target: GABA-A receptor; agonist GABA site (Homo sapiens) (UniProt P14867+P47870+P28472+P48169+P34903+P18505+P47869+P31644+Q16445); assay: Binding affinity to human GABAA receptor; type: protein-complex assay
# Canis familiaris [10] = assay: Increase in urethral pressure in continuous iv dosed dog model of stress urinary incontinence; type: functional, Canis lupus familiaris, Urethra
# [11] = molecular target: T3, B2 bradykinin receptor (Homo sapiens) (UniProt P30411); assay: Binding affinity to human bradykinin B2 receptor
# T3 sequence (whole entry): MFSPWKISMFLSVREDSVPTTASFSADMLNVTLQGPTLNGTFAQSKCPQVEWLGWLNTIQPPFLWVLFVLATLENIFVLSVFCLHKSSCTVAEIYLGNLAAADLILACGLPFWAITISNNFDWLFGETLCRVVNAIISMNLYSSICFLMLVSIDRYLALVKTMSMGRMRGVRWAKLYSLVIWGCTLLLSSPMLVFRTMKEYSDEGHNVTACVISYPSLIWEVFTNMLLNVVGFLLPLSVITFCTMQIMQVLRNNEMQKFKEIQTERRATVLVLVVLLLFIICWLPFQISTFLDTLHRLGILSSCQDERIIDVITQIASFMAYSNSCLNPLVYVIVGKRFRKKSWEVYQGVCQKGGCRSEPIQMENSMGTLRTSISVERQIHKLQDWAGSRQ
# [12] = molecular target: 5-hydroxytryptamine receptor 1B (Homo sapiens) (UniProt P28222); assay: Binding affinity to human 5HT1B receptor
# [13] = molecular target: 5-hydroxytryptamine receptor 1D (Homo sapiens) (UniProt P28221); assay: Binding affinity to human 5HT1D receptor
# [14] = molecular target: 5-hydroxytryptamine receptor 6 (Homo sapiens) (UniProt P50406); assay: Binding affinity to human 5HT6 receptor
# Canis familiaris [15] = assay: Plasma concentration in continuous iv dosed dog; type: ADME, organism-based, Canis lupus familiaris; details: in vivo
# 5-hydroxytryptamine receptor 2B, sequence (P41595 whole entry): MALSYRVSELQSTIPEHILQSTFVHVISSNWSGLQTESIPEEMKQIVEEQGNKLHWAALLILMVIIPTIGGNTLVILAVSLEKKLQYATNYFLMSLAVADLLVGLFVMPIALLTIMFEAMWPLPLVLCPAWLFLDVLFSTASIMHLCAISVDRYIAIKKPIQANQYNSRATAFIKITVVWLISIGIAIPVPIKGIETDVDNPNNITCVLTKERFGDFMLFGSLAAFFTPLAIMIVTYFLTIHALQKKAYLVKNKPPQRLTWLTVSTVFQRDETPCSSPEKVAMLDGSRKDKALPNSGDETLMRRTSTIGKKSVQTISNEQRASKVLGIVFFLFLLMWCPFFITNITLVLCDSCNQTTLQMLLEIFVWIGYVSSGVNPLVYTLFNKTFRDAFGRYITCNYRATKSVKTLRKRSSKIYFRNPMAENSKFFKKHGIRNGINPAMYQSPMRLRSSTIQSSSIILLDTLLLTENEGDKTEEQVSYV
# 5-hydroxytryptamine receptor 2A, sequence (P28223 whole entry): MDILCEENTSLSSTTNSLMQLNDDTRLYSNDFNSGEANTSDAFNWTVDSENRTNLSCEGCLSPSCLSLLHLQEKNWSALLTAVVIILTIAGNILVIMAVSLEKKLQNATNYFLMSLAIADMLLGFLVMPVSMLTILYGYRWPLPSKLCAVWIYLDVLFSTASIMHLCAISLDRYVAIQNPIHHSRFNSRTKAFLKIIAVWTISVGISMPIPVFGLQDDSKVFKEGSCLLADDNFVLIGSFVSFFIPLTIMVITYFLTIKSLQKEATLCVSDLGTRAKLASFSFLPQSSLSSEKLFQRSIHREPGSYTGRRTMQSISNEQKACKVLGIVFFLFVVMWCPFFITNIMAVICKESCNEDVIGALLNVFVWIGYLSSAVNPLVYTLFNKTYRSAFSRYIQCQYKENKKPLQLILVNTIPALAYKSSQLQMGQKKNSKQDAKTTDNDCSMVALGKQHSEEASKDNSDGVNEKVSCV
# 5-hydroxytryptamine receptor 6 (Homo sapiens), sequence (P50406 whole entry): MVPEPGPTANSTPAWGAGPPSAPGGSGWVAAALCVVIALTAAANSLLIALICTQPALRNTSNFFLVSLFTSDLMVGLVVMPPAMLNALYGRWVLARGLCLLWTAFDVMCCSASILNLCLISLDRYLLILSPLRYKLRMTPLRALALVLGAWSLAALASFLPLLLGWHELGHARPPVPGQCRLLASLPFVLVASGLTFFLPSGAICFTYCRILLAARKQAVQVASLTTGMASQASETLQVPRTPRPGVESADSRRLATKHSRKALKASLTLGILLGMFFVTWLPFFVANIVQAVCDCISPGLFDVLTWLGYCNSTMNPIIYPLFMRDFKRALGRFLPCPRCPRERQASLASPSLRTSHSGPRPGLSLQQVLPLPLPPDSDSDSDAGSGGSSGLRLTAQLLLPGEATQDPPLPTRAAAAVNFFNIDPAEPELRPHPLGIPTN
# 5-hydroxytryptamine receptor 1B (Homo sapiens), sequence (P28222 whole entry): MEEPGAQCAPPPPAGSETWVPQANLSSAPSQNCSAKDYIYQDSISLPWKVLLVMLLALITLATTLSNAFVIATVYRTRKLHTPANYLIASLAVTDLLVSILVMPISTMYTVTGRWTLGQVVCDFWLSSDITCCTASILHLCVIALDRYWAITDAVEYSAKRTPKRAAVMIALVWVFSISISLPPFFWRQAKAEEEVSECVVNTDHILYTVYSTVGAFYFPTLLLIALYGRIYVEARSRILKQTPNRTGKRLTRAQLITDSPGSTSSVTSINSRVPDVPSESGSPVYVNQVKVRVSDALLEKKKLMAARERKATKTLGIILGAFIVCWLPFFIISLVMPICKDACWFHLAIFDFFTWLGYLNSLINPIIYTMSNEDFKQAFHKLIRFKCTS
# 5-hydroxytryptamine receptor 1D (Homo sapiens), sequence (P28221 whole entry): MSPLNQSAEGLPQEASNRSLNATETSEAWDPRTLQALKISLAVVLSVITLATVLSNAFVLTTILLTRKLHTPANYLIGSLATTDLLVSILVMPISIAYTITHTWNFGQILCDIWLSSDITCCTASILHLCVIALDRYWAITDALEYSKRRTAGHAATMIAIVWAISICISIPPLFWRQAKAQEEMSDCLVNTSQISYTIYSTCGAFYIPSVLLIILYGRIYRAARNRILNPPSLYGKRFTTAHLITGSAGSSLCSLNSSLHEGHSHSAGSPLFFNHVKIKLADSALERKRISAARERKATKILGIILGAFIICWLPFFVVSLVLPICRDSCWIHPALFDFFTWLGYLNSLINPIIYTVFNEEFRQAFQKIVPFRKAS
structure (smiles),measurement,setting,value
O=c1ccc(N2CCNCC2)nn1CCOc1ccccc1C(F)(F)F,EC50,[1],1090 nM
same,Emax,[1],49%
same,Ki,[2],424 nM
same,Emax,[3],45%
same,EC50,[4],47 nM
same,EC50,[5],> 10000 nM
Cc1ccccc1OCCn1nc(N2CCNCC2)ccc1=O,Emax,[3],36%
same,EC50,[4],> 4550 nM
O=CC1CNCCN1c1ccc(=O)n(CCOc2ccccc2Cl)n1 (stereo not given),EC50,[4],> 9980 nM
C[C@H](Cn1nc(N2CCNCC2)ccc1=O)Oc1ccccc1Cl,Emax,[3],53%
same,EC50,[4],858 nM
O=c1ccc(N2CCNCC2)nn1CCOc1cccc(Cl)c1,EC50,[4],> 10000 nM
Cc1cc(=O)n(CCOc2ccccc2Cl)nc1N1CCNCC1,Emax,[3],31%
same,EC50,[4],510 nM
COc1ccccc1OCCn1nc(N2CCNCC2)ccc1=O,EC50,[4],> 10000 nM
O=c1ccc(N2CCNCC2)nn1CCOc1cccc(Cl)c1Cl,EC50,[4],> 2130 nM
Clc1ccccc1CCOc1cncc(N2CCNCC2)n1,EC50,[1],308 nM
same,Emax,[1],56%
same,efflux ratio,[6],2
same,Emax,[3],69%
same,EC50,[4],10 nM
same,EC50,[5],187 nM
same,Emax,[5],42%
same,logD,[7],2.2
same,microsomal CLint,[8],94 µL/min/mg
O=c1ccc(N2CCNCC2)nn1CCOc1ccccc1Br,Emax,[3],34%
same,EC50,[4],101 nM
C[C@H](COc1ccccc1Cl)n1nc(N2CCNCC2)ccc1=O,Emax,[3],55%
same,EC50,[4],> 1920 nM
O=c1ccc(N2CCNCC2)nn1CCOc1ccc(Cl)cc1,EC50,[4],> 10000 nM
O=c1c2c(c(N3CCNCC3)nn1CCOc1ccccc1Cl)CCC2,EC50,[4],> 10000 nM
C[C@H]1CN(c2ccc(=O)n(CCOc3ccccc3Cl)n2)CCN1,EC50,[4],> 10000 nM
O=c1ccc(N2CCNCC2)nn1CCOc1ccccc1Cl,EC50,[1],254 nM
same,Emax,[1],41%
same,Ki,[2],1600 nM
same,efflux ratio,[6],5
same,Emax,[3],58%
same,EC50,[4],164 nM
same,EC50,[5],> 10000 nM
same,logD,[7],0.6
same,microsomal CLint,[8],< 7 µL/min/mg
C[C@@H](COc1ccccc1Cl)n1nc(N2CCNCC2)ccc1=O,EC50,[1],65 nM
same,Emax,[1],69%
same,Ki,[2],728 nM
same,Emax,[3],77%
same,EC50,[4],25 nM
same,EC50,[5],506 nM
same,Emax,[5],30%
C[C@@H]1CNCCN1c1ccc(=O)n(CCOc2ccccc2C(F)(F)F)n1,Activity,[9],< 1000 nM
same,Activity,Canis familiaris [10],>20%
same,EC50,[1],41 nM
same,Emax,[1],61%
same,Activity,[11],< 1000 nM
same,Ki,[2],89 nM
same,Activity,[12],< 1000 nM
same,Activity,[13],< 1000 nM
same,Emax,[3],51%
same,EC50,[4],11 nM
same,Activity,[14],< 1000 nM
same,EC50,[5],> 2610 nM
same,concentration,Canis familiaris [15],52 nM
O=c1ccc(N2CCNCC2)nn1CCOc1ccccc1,EC50,[4],> 10000 nM
Cc1cc(N2CCNCC2)nn(CCOc2ccccc2Cl)c1=O,EC50,[4],> 10000 nM
C[C@H]1CNCCN1c1ccc(=O)n(CCOc2ccccc2Cl)n1,EC50,[4],> 10000 nM
Clc1cccc(N2CCNCC2)c1,Emax,[1],58%
N#Cc1ccccc1OCCn1nc(N2CCNCC2)ccc1=O,Emax,[3],69%
same,EC50,[4],114 nM
CC[C@@H]1CNCCN1c1ccc(=O)n(CCOc2ccccc2Cl)n1,Emax,[3],41%
same,EC50,[4],407 nM
C[C@@H]1CNCCN1c1ccc(=O)n(CCOc2ccccc2Cl)n1,EC50,[1],114 nM
same,Emax,[1],42%
same,Ki,[2],325 nM
same,efflux ratio,[6],6
same,Emax,[3],51%
same,EC50,[4],25 nM
same,EC50,[5],> 10000 nM
same,logD,[7],0.9
same,microsomal CLint,[8],9.8 µL/min/mg
C[C@@H](Cn1nc(N2CCNCC2)ccc1=O)Oc1ccccc1Cl,Emax,[3],87%
same,EC50,[4],360 nM
